Measured values from ChEMBL document CHEMBL3102757, “Synthesis and evaluation of the antiparasitic activity of bis-(arylmethylidene) cycloalkanones” (Eur J Med Chem, 2014).
The source made the active and inactive calls. The calls are words filed in the database; no cut-off is given here.

What was measured:
Trypanosoma cruzi = experiment: Trypanocidal activity against Trypanosoma cruzi Tulahuen amastigotes infected in mouse L929 cells assessed as parasite growth inhibition after 7 days by beta-galactosidase assay; format: functional, organism-based; settings: L929, 168 h
In short: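 L-929 fibroblasts (4.0×10^3/well) infected with β-galactosidase-expressing Tulahuen trypomastigotes (4.0×10^4/well) for 2 h, then washed. Compounds added at 48 h, in tetraplicate, RPMI without phenol red plus 10% FBS. After 7 days, chlorophenol red β-D-galactopyranoside (100 µM) and 0.1% Nonidet P-40 added overnight at 37 °C. Read at 570 nm as % growth inhibition. Benznidazole control.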

Trypanothione reductase = Trypanothione reductase (Trypanosoma cruzi, UniProt P28593); experiment: Inhibition of Trypanosoma cruzi trypanothione reductase expressed in Escherichia coli BL21(DE3) assessed as reduction of oxidized trypanothione preincubated for 30 mins measured for 30 mins by spectrophotometric analysis
[1] = biological target: T1, Glutathione reductase, mitochondrial (Homo sapiens, UniProt P00390); experiment: Inhibition of human recombinant glutathione reductase using glutathione as substrate preincubated for 30 mins by colorimetric assay
T1 sequence (P00390 whole entry): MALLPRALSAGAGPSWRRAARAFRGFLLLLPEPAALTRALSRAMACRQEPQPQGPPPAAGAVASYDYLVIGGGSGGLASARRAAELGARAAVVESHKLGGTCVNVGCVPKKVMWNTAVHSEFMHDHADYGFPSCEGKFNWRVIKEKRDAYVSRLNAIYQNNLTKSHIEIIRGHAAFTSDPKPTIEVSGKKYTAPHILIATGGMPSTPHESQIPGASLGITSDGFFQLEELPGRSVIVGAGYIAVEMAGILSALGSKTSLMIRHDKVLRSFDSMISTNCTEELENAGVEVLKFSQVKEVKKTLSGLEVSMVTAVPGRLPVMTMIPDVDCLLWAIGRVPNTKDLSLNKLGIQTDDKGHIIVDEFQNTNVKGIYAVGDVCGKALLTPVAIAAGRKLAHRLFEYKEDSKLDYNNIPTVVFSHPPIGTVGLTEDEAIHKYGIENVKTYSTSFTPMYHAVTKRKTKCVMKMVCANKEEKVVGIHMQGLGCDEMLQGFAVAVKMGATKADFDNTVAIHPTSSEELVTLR
In short: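 Recombinant human glutathione reductase (10 mU) in 100 mM potassium phosphate pH 7.0, 1 mM EDTA, 400 µM NADPH. Pre-incubated with compound 30 min at 27 °C. Started with oxidized glutathione (10 µL of 1 mM stock). […] Carmustine positive control.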

[2] = biological target: Cruzipain (Trypanosoma cruzi) (UniProt P25779); experiment: Inhibition of Trypanosoma cruzi recombinant cruzaine using Z-FR-AMC as substrate at 100 uM preincubated for 10 mins measured for 5 mins by spectrophotometric analysis relative to DMSO-treated control
In short: (§1)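 Fluorescence at ex 340/em 440 nm followed 5 min. Compounds screened at 100 µM. The main screen used 0.01% Triton without pre-incubation. Checks used 0.1% or no Triton and a 10-min pre-incubation. Triplicates, activity versus DMSO control.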

[3] = biological target: Cruzipain (Trypanosoma cruzi) (UniProt P25779); experiment: Inhibition of Trypanosoma cruzi recombinant cruzaine using Z-FR-AMC as substrate at 100 uM preincubated for 10 mins measured for 5 mins by spectrophotometric analysis in presence of triton relative to DMSO-treated control; in short: as §1
[4] = Selectivity index, ratio of CC50 for mouse peritoneal macrophages to IC50 for Leishmania amazonensis IFLA/BR/1967/PH-8 promastigotes; format: functional
In short: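 Ratio of peritoneal macrophage CC50 (MTT, 24 h) to promastigote IC50 (MTT, 48 h).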

[5] = Cytotoxicity against mouse peritoneal macrophages after 24 hrs by MTT assay; format: cell-based, Peritoneal macrophage cell
In short: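 Murine peritoneal macrophages (5×10^5) cultured 24 h with a range of compound concentrations. Viability read by MTT, given as % lysis relative to cultures treated with amphotericin B (1 µg/mL).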

Leishmania amazonensis = experiment: Antileishmanial activity against Leishmania amazonensis IFLA/BR/1967/PH-8 promastigotes assessed as parasite growth inhibition after 48 hrs by MTT assay; settings: IFLA/BR/1967/PH-8, 48 h
[6] = Selectivity index, ratio of CC50 for mouse L929 cells to IC50 for Trypanosoma cruzi Tulahuen amastigotes; format: functional
In short: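 Ratio of L-929 CC50 (alamarBlue, 96 h) to amastigote IC50 from the β-galactosidase infection assay.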

[7] = Cytotoxicity against mouse L929 cells after 96 hrs by Alamar blue assay; format: cell-based
In short: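 L-929 fibroblasts seeded at 4.0×10^3 per well, same culture timing as the infection assay, exposed to rising concentrations for 96 h in tetraplicate. alamarBlue added, absorbance at 570 and 600 nm after 4–6 h. Viability as % reduction versus untreated cells. CC50 by linear interpolation.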

Sequence of Cruzipain (Trypanosoma cruzi) (P25779 123-467 limits assumed): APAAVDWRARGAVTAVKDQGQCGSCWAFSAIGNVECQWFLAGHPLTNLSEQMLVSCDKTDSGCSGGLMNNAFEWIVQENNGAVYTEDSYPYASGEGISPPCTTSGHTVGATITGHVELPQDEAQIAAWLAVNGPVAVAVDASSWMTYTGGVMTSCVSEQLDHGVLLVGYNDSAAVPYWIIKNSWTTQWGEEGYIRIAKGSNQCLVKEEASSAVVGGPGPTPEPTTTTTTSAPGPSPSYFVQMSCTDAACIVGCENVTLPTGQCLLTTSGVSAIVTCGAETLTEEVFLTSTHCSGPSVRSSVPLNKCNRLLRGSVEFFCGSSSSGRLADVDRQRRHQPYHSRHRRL
Sequence of Trypanothione reductase (P28593 whole entry): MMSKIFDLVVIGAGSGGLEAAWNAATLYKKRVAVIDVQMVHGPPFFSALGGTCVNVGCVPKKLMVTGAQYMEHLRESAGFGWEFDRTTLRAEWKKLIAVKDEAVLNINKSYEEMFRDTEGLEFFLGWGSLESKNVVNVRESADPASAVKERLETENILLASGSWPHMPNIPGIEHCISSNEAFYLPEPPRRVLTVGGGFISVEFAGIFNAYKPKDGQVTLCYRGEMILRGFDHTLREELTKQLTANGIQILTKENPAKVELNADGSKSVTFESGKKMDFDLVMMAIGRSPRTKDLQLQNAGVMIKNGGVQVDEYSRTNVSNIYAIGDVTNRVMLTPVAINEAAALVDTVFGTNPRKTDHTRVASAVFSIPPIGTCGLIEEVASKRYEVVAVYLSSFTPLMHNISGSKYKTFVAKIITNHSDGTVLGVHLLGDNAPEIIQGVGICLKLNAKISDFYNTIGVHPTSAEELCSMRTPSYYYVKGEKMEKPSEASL

SMILES | IC50 (Trypanosoma cruzi) [µM] | IC50 (Trypanothione reductase) [µM] | IC50 [1] [µM] | inhibition [2] [%] | inhibition [3] | Ratio CC50/IC50 [4] | CC50 at 24 h [5] [µM] | IC50 (Leishmania amazonensis) [µM] | Ratio CC50/IC50 [6] | CC50 at 96 h [7] [µM]
O=C1/C(=C/c2ccncc2)CC/C1=C\c1ccncc1 | > 250 | > 100 | > 100 | 23 | inactive | – | – | – | – | –
CN(C)c1ccc(/C=C2\CC/C(=C\c3ccc(N(C)C)cc3)C2=O)cc1 | > 250 | > 100 | > 100 | – | – | 0.4 | 17.6 | 44.1 | – | –
O=C1/C(=C/c2ccccc2)CC/C1=C\c1ccccc1 | 73 | > 100 | > 100 | – | – | 1.6 | 76.2 | 46.6 | 5.1 | 375
O=C1/C(=C/c2ccc([N+](=O)[O-])cc2)CC/C1=C\c1ccc([N+](=O)[O-])cc1 | > 250 | > 100 | > 100 | 35 | inactive | – | – | – | – | –
O=C1/C(=C/c2ccc(Cn3cc(CCO)nn3)cc2)CC/C1=C\c1ccc(Cn2cc(CCO)nn2)cc1 | > 250 | > 100 | > 100 | 16 | inactive | 1.2 | 60.4 | 50.9 | – | –
O=C1/C(=C/c2cccc3cnccc23)CC/C1=C\c1cccc2cnccc12 | 31.3 | > 100 | > 100 | – | – | 23.8 | 21.4 | 0.9 | 16 | 500
O=C(Cn1ccnc1[N+](=O)[O-])NCc1ccccc1 [BENZNIDAZOLE] | – | – | – | – | – | – | – | – | >262 | > 1000
O=C1/C(=C/c2ccnc3ccccc23)CC/C1=C\c1ccnc2ccccc12 | 7 | > 100 | > 100 | – | – | 0.8 | 3.7 | 4.9 | 3.6 | 25.3
O=C1/C(=C/c2cccc3cnccc23)CCC/C1=C\c1cccc2cnccc12 | 68.7 | > 100 | > 100 | 19 | inactive | 9.3 | 78.1 | 8.4 | 2.7 | 188
Cc1ccc(/C=C2\CCC/C(=C\c3ccc(C)cc3)C2=O)cc1 | 230 | > 100 | > 100 | 32 | inactive | 0.2 | 19.7 | 110 | 1.1 | 250
O=C1/C(=C/c2ccc(Cn3cc(-c4ccccc4)nn3)cc2)CC/C1=C\c1ccc(Cn2cc(-c3ccccc3)nn2)cc1 | > 250 | > 100 | > 100 | – | – | – | – | – | – | –
O=C1/C(=C/c2ccnc3ccccc23)CCC/C1=C\c1ccnc2ccccc12 | > 250 | > 100 | > 100 | 42 | inactive | 1 | 0.6 | 0.6 | – | –
O=C1/C(=C/c2ccc[nH]2)CC/C1=C\c1ccc[nH]1 | > 250 | > 100 | > 100 | – | – | 3.8 | 55.8 | 14.7 | – | –
O=C1/C(=C/c2ccccc2)CCC/C1=C\c1ccccc1 [2,6-DIBENZYLIDENECYCLOHEXANONE] | > 250 | 45.8 | > 100 | 31 | inactive | 6 | 50.6 | 8.4 | – | –
O=NN(CCCl)C(=O)NCCCl [CARMUSTINE] | – | – | 8.1 | – | – | – | – | – | – | –
O=C1/C(=C/c2ccncc2)CCC/C1=C\c1ccncc1 | > 250 | 14.7 | > 100 | 66 | inactive | 19.9 | 23.9 | 1.2 | – | –
CN(C)c1ccc(/C=C2\CCC/C(=C\c3ccc(N(C)C)cc3)C2=O)cc1 | > 250 | > 100 | > 100 | – | – | 1.1 | 20.8 | 18.6 | – | –
O=C1/C(=C/c2ccc[nH]2)CCC/C1=C\c1ccc[nH]1 | 249 | > 100 | > 100 | – | – | 15.7 | 83.2 | 5.3 | 1.5 | 375
Cc1ccc(/C=C2\CC/C(=C\c3ccc(C)cc3)C2=O)cc1 | > 250 | > 100 | > 100 | – | – | 0.7 | 39.4 | 52.6 | – | –
C[C@@H]1[C@H](O)[C@@H](C)/C=C/C=C/C=C/C=C/C=C/C=C/C=C/[C@H](O[C@@H]2O[C@H](C)[C@@H](O)[C@H](N)[C@@H]2O)C[C@@H]2O[C@](O)(C[C@@H](O)C[C@@H](O)[C@H](O)CC[C@@H](O)C[C@@H](O)CC(=O)O[C@H]1C)C[C@H](O)[C@H]2C(=O)O [AMPHOTERICIN B] | – | – | – | – | – | 8.8 | 0.7 | 0.08 | – | –
[N-]=[N+]=NCc1ccc(/C=C2\CC/C(=C\c3ccc(CN=[N+]=[N-])cc3)C2=O)cc1 | > 250 | > 100 | 228 | – | – | – | – | – | – | –
